Results taken from ChEMBL document CHEMBL4033790, “Design and Synthesis of Novel Deuterated Ligands Functionally Selective for the γ-Aminobutyric Acid Type A Receptor (GABAAR) α6 Subtype with Improved Metabolic Stability and Enhanced Bioavailability” (J Med Chem, 2018).
In brackets after ≈: the same amount, converted by molar mass. Activity calls are given as the source filed them. The rule behind the calls is not given here.

Assays:
Mus musculus = test: Neurotoxicity in Swiss Webster mouse assessed as induction of motor impairment at 40 mg/kg administered via oral gavage measured after 10 to 60 mins by rotarod method; format: toxicity, organism-based; details: in vivo
How it was run: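 Female mice were given a single oral gavage dose of 40 mg/kg, either in 50% PBS/40% propylene glycol/10% DMSO or, for poorly soluble compounds, in 2% polyethylene glycol plus 2.5% hydroxymethyl cellulose. Rotarod performance was tested 10, 30 and 60 min after dosing, with diazepam 5 mg/kg as positive control.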

[1] = Metabolic stability in mouse liver microsomes assessed as parent compound remaining at 10 uM after 60 mins by LC-MS analysis; format: ADME, microsome; details: read-out: Stability
How it was run: (§1)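 The 60 min samples of the microsomal incubation (10 μM compound, human or mouse liver microsomes at 0.5 mg/mL, NADPH regenerating system, 37 °C) were analysed by LC-MS. Detection used SIM mode with dual ESI/APCI ionization, calibrated to the retention times and masses of the parent and its O-demethylated metabolites. Peak intensities were measured.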

[2] = Metabolic stability in human liver microsomes assessed as parent compound remaining at 10 uM after 60 mins by LC-MS analysis; format: ADME, microsome; details: read-out: Stability; how it was run: as §1
[3] = biological target: Voltage-gated inwardly rectifying potassium channel KCNH2 (Homo sapiens, UniProt Q12809); test: Displacement of [3H]-dofetilide from human ERG expressed in HEK cell membranes at >10 uM after 60 to 90 mins by scintillation counting
Sequence of Voltage-gated inwardly rectifying potassium channel KCNH2 (Q12809 whole entry): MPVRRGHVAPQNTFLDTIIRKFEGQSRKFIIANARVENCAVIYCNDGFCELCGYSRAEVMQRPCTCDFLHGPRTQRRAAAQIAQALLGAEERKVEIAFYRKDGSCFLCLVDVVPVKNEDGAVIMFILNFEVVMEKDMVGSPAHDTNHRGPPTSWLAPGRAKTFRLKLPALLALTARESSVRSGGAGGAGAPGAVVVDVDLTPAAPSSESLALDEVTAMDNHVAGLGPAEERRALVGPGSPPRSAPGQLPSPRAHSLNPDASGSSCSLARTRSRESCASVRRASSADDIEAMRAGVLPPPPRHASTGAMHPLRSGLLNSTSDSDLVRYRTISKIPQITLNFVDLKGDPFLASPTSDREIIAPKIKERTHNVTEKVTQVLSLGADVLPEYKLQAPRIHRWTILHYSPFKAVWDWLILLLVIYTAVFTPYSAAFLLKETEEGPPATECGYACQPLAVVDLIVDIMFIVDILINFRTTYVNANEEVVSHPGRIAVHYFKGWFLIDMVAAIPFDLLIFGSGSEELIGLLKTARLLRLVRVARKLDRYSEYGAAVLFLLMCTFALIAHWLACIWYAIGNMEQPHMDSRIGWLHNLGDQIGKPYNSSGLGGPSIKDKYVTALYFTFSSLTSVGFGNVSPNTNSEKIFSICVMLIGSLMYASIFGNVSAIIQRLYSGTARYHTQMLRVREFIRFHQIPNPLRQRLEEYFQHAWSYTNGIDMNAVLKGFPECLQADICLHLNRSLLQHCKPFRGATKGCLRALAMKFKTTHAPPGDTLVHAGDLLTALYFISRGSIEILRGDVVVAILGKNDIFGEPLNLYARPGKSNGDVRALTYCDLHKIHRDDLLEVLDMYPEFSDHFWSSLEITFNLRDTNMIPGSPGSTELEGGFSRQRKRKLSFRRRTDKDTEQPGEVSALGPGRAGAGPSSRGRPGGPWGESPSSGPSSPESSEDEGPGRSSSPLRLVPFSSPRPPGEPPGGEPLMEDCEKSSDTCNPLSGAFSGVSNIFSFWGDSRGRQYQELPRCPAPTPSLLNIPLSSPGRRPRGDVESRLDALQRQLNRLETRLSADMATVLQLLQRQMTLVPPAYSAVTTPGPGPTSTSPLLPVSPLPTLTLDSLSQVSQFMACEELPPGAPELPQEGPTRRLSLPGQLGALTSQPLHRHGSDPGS

[4] = Solubility of the compound in 0.01M HCl at pH 2 after 2 hrs by LC-MS analysis; format: physicochemical; details: buffer, pH 2, 2 h
How it was run: (§2)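 10 mg compound dissolved in 2 mL DMAC; 10 μL of this added to 2 mL DI water (pH 7, sonicated) or 2 mL 0.01 M aq HCl (pH 2), held 2 h at 37 °C. Filtered through 0.45 micron filter, then quantified by LC-MS in SIM mode against calibration curves of standards in DMAC (n = 5); n=3.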

[5] = Aqueous solubility of the compound in DI water at pH 7 after 2 hrs by LC-MS analysis; format: physicochemical; details: buffer, pH 7, 2 h; how it was run: as §2
HEK-293T = test: Cytotoxicity against HEK293T cells assessed as reduction in cell viability up to 400 uM after 48 hrs by CellTiter-Glo assay; format: cell-based; details: human
How it was run: (§3)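 HEK293T and HepG2 cells grown in high-glucose DMEM with non-essential amino acids, 10 mM HEPES, penicillin/streptomycin and 10% heat-inactivated FBS. Cells were harvested with trypsin and plated; compound was pin-transferred 3 h later. Incubation was 48 h, then CellTiter-Glo luminescence was read. Controls were DMSO (negative) and a cytotoxic aminoketone (positive). Quadruplicates, three independent runs, normalized to controls, nonlinear regression.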

Rattus norvegicus = species on record: Rattus norvegicus; test: Displacement of [3H]-flunitrazepam from rat brain GABA-A receptor benzodiazepine site […] at 10 uM after 60 to 90 mins by scintillation counting
HepG2 = test: Cytotoxicity against human HepG2 cells assessed as reduction in cell viability up to 400 uM after 48 hrs by CellTiter-Glo assay; format: cell-based; details: hepg2, 48 h; how it was run: as §3
[6] = biological target: GABA-A receptor; alpha-6/beta-3/gamma-2 (Homo sapiens) (UniProt P18507+P28472+Q16445); test: Positive allosteric modulation of GABA-A receptor alpha6beta3gamma2 (unknown origin) expressed in Xenopus laevis oocytes assessed as potentiation of EC3 GABA induced currents up to 10 uM at -60 mV holding potential by electrophysiological method; format: cell-based
How it was run: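 Stage 5–6 defolliculated Xenopus oocytes were injected with 2.5 ng total mRNA per oocyte: α1, α2, α3 or α5 with β3 and γ2 at 1:1:5, and α4 or α6 with β3 and γ2 at 3:1:5. Oocytes were kept ≥36 h at 18 °C in NDE medium before recording. Compounds were co-applied with GABA titrated to EC3-5 for each oocyte. Curves were fitted with the Hill equation; mean ± SEM from ≥3 oocytes across two batches.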

[7] = biological target: 5-hydroxytryptamine receptor 7 (Homo sapiens) (UniProt P34969); test: Displacement of [3H]-LSD from human recombinant 5HT7 receptor expressed in HEK293 cells at 10 uM after 60 to 90 mins by scintillation counting; format: cell-based; details: tested as the 2H-labelled form
Sequence of 5-hydroxytryptamine receptor 7 (Homo sapiens) (P34969 whole entry): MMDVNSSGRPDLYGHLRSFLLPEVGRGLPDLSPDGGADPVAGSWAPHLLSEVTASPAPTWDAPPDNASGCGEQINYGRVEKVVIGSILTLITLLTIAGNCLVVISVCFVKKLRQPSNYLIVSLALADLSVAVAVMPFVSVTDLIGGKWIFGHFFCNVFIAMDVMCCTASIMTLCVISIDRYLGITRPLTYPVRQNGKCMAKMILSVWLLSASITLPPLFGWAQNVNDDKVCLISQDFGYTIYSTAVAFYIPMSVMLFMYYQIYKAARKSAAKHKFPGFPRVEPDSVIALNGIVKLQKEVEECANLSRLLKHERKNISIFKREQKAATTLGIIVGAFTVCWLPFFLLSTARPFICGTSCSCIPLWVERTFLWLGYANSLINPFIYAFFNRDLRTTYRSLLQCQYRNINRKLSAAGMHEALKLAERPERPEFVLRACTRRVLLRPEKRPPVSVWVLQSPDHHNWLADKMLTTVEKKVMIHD

[8] = biological target: Mu-type opioid receptor (Homo sapiens) (UniProt P35372); test: Displacement of [3H]-DAMGO from human recombinant MOR expressed in HEK293 cells at 10 uM after 60 to 90 mins by scintillation counting; format: cell-based; details: tested as the 2H-labelled form
Sequence of Mu-type opioid receptor (Homo sapiens) (P35372 whole entry): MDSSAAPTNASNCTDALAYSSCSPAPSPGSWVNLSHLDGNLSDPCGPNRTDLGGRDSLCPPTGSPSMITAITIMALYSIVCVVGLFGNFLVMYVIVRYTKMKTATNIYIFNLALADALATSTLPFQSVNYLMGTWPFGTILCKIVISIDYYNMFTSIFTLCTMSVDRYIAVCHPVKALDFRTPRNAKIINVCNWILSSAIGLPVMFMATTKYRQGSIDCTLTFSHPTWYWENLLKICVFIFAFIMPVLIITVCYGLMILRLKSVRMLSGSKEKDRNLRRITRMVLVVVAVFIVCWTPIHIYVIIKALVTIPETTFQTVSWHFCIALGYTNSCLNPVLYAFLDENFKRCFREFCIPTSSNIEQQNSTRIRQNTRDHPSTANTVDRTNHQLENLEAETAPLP

[9] = biological target: T1, 5-hydroxytryptamine receptor 2C (Homo sapiens) (UniProt P28335); test: Displacement of [3H]-mesulergine from human recombinant 5HT2C receptor expressed in HEK293T cells at 10 uM after 60 to 90 mins by scintillation counting; format: cell-based; details: HEK-293T, tested as the 2H-labelled form
T1 sequence (whole entry): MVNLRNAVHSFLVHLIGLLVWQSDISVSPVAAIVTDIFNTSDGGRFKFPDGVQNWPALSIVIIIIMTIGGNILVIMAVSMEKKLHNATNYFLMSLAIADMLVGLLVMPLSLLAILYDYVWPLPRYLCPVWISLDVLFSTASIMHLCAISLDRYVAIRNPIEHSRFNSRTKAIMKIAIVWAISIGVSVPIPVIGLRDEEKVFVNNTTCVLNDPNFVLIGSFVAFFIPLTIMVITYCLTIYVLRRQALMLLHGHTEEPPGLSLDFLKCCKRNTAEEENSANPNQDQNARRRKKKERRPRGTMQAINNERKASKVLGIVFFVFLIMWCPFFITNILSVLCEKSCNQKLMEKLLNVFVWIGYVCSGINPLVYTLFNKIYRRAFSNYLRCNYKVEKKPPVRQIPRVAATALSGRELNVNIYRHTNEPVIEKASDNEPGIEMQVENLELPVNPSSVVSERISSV

[10] = biological target: 5-hydroxytryptamine receptor 2B (Homo sapiens) (UniProt P41595); test: Displacement of [3H]-LSD from human recombinant 5HT2B receptor expressed in HEK293 cells at 10 uM after 60 to 90 mins by scintillation counting; format: cell-based; details: tested as the 2H-labelled form
Sequence of 5-hydroxytryptamine receptor 2B (Homo sapiens) (P41595 whole entry): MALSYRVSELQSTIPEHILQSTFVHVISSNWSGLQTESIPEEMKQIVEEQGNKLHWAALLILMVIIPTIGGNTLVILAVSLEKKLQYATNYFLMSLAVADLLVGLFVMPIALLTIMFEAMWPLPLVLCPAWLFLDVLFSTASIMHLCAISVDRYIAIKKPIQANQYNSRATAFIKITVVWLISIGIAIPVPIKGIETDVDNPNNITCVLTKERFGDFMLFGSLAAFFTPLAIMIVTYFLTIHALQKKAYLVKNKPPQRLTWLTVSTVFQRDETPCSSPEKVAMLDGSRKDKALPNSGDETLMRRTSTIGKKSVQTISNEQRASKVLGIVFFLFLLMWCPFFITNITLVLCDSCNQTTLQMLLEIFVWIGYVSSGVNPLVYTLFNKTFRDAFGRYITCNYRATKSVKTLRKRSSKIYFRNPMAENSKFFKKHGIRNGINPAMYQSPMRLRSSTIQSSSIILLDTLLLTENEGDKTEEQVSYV

Liver [11] = test: Half life in mouse liver microsomes at 10 uM by LC-MS/MS analysis; format: ADME, microsome
How it was run: (§4)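 Compound at 10 μM final was preincubated 5 min at 37 °C with NADPH regenerating system in phosphate buffer, pH 7.4. Human or mouse liver microsomes (0.5 mg/mL protein) were added to start the reaction. Samples were taken at 0 (no microsomes) and 10–60 min and measured by LC-MS/MS against an internal standard. Half-life = 0.693/k, with k the slope of ln peak-area ratio versus time. Three experiments, each in duplicate.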

Liver [12] = test: Half life in human liver microsomes at 10 uM by LC-MS/MS analysis; format: ADME, microsome; how it was run: as §4

| SMILES | Activity (Mus musculus) | remaining at 1 h, 10 µM [1] [%] | remaining at 1 h, 10 µM [2] [%] | inhibition (INH) [3] | t1/2 (Liver [11]) [h] | t1/2 (Liver [12]) [h] | other results |
| --- | --- | --- | --- | --- | --- | --- | --- |
| [2H]C([2H])([2H])Oc1ccc(-n2nc3c4cc(Cl)ccc4[nH]cc-3c2=O)cn1 | Non-Toxic | 85.1 | 93 | Not Active | – | – | – |
| COc1ccc(-n2nc3c4cc(Cl)ccc4[nH]cc-3c2=O)cn1 | Non-Toxic | 85.6 | 91.6 | Not Active | – | – | solubility [4]: 0.9 µM (≈ 0.294 µg/mL); solubility [5]: 0.8 µM (≈ 0.261 µg/mL); Activity (HEK-293T): Non-Toxic; inhibition (Rattus norvegicus): Active; inhibition (Rattus norvegicus; tested as the 2H-labelled form): Active; Activity (HepG2): Non-Toxic; Activity ([6]; tested as the 2H-labelled form): inactive |
| COc1ccc(-n2nc3c4ccc(Br)cc4[nH]cc-3c2=O)cn1 | Non-Toxic | 93.1 | 93.4 | Not Active | – | – | solubility [4]: 7.2 µM (≈ 2.67 µg/mL); solubility [5]: 7.3 µM (≈ 2.71 µg/mL); Activity (HEK-293T): Non-Toxic; Activity (HepG2): Non-Toxic; Activity ([6]; tested as the 2H-labelled form): Active |
| [2H]C([2H])([2H])Oc1cccc(-n2nc3c4cc(OC([2H])([2H])[2H])ccc4[nH]cc-3c2=O)c1 | – | – | – | Not Active | – | – | – |
| COc1ccccc1-n1nc2c3ccc(Br)cc3[nH]cc-2c1=O | – | – | – | – | – | – | inhibition (Rattus norvegicus; tested as the 2H-labelled form): Active; inhibition [7]: Active; inhibition [8]: Active; inhibition [9]: Active; inhibition [10]: Active |
| COc1ccc(-n2nc3c4cnc(OC)cc4[nH]cc-3c2=O)cc1 | – | 93 | 91 | Not Active | 12 | 10.6 | solubility [4]: 135.9 µM (≈ 43.8 µg/mL); solubility [5]: 103.7 µM (≈ 33.4 µg/mL); Activity [6]: Active |
| COc1ccc2c3nn(-c4ccccc4OC)c(=O)c-3c[nH]c2c1 | – | – | – | – | – | – | inhibition (Rattus norvegicus; tested as the 2H-labelled form): inactive |
| [2H]C([2H])([2H])Oc1ccccc1-n1nc2c3ccc(OC)cc3[nH]cc-2c1=O | – | 93 | 79.9 | Not Active | 10.9 | 3.5 | – |
| [2H]C([2H])([2H])Oc1ccc2[nH]cc3c(=O)n(-c4ccccc4OC([2H])([2H])[2H])nc-3c2c1 | – | – | – | Not Active | – | – | – |
| [2H]C([2H])([2H])Oc1ccc(-n2nc3c4ccc(Br)cc4[nH]cc-3c2=O)cn1 | Non-Toxic | 98.4 | 97.8 | Not Active | – | – | – |
| [2H]C([2H])([2H])Oc1ccc(-n2nc3c4cc(OC([2H])([2H])[2H])ccc4[nH]cc-3c2=O)cc1 | – | – | – | Not Active | – | – | – |
| [2H]C([2H])([2H])Oc1cccc(-n2nc3c4ccc(OC([2H])([2H])[2H])cc4[nH]cc-3c2=O)c1 | – | 90.5 | 89.5 | Not Active | 9.9 | 7.7 | Activity (HEK-293T): Non-Toxic; Activity (HepG2): Non-Toxic |
| [2H]C([2H])([2H])Oc1ccc2c3nn(-c4ccccc4OC([2H])([2H])[2H])c(=O)c-3c[nH]c2c1 | – | 92 | 90.5 | Not Active | 13.9 | 9.9 | Activity (HEK-293T): Non-Toxic; Activity (HepG2): Non-Toxic |
| [2H]C([2H])([2H])Oc1ccc(-n2nc3c4cc(Cl)ccc4[nH]cc-3c2=O)cc1 | Non-Toxic | 85.5 | 92.2 | Not Active | – | – | Activity (HEK-293T): Non-Toxic; Activity (HepG2): Non-Toxic |
| [2H]C([2H])([2H])Oc1cccc(-n2nc3c4ccc(OC)cc4[nH]cc-3c2=O)c1 | – | 91.6 | 81.3 | Not Active | 14.5 | 3.9 | – |
| COc1cccc(-n2nc3c4ccc(Br)cc4[nH]cc-3c2=O)c1 | – | – | – | – | – | – | inhibition (Rattus norvegicus; tested as the 2H-labelled form): Active; inhibition [7]: Active; inhibition [8]: Active; inhibition [9]: Active; inhibition [10]: Active |
| [2H]C([2H])([2H])Oc1ccccc1-n1nc2c3ccc(Br)cc3[nH]cc-2c1=O | – | 61.3 | 92.8 | Not Active | 1.5 | 14.2 | – |
| COc1ccccc1-n1nc2c3cc(Cl)ccc3[nH]cc-2c1=O | – | – | – | – | – | – | inhibition (Rattus norvegicus; tested as the 2H-labelled form): Active; Activity ([6]; tested as the 2H-labelled form): inactive |
| [2H]C([2H])([2H])Oc1ccc2c3nn(-c4ccc(OC([2H])([2H])[2H])nc4)c(=O)c-3c[nH]c2c1 | Non-Toxic | 92.5 | 90 | – | 14.5 | 9.8 | – |
| [2H]C([2H])([2H])Oc1cccc(-n2nc3c4ccc(Br)cc4[nH]cc-3c2=O)c1 | – | 79.5 | 63.5 | Not Active | 3.6 | 1.8 | – |
